ChEMBL document CHEMBL3600309, “Structure activity relationship study of burkholdine analogues toward simple antifungal agents” (2015)
In brackets after ≈: the same amount, converted by molar mass. Activity calls are given as the source filed them. No cut-off for these calls is given here.

What was measured:
Assay type in all cases: functional
[1] = Antifungal activity against Candida viswanathii NBRC10321 at 400 ug/ml after 24 hrs by twofold serial dilution method
In short: (§1)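 Compounds were first screened at a single concentration of 400 against each fungus. MIC values were then determined only for selected compounds.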

Saccharomyces cerevisiae = experiment: Antifungal activity against Saccharomyces cerevisiae X2180-1A after 24 hrs by twofold serial dilution method; in short: as §1
Aspergillus oryzae = experiment: Antifungal activity against Aspergillus oryzae 1-Murasaki-1 after 24 hrs by twofold serial dilution method; conditions: 1-Murasaki-1, 24 h; in short: as §1

Row | MIC (Saccharomyces cerevisiae) [µg/mL] | MIC (Aspergillus oryzae) [µg/mL] | Structure (SMILES) | Activity [1]
1 | – | – | CCCCCCCCNC(=O)[C@H]1CC(=O)N[C@H](CO)C(=O)N[C@H](Cc2ccc(O)cc2)C(=O)N[C@H](CC(N)=O)C(=O)NCC(=O)N[C@@H](CC(N)=O)C(=O)N[C@@H](CO)C(=O)N[C@@H](CC(N)=O)C(=O)N1 | inactive
2 | – | – | CCCCCCCCCCCCNC(=O)[C@H](CC(=O)N[C@H](CO)C(=O)O)NC(=O)[C@H](CC(N)=O)NC(=O)[C@H](CO)NC(=O)[C@H](CC(N)=O)NC(=O)CNC(=O)[C@@H](CC(N)=O)NC(=O)[C@H](N)Cc1ccc(O)cc1 | inactive
3 | – | – | CCCCCCCCCCCCNC(=O)[C@H](CC(=O)N[C@H](CO)C(=O)N[C@H](Cc1ccc(O)cc1)C(=O)N[C@H](CC(N)=O)C(=O)O)NC(=O)[C@H](CC(N)=O)NC(=O)[C@H](CO)NC(=O)[C@H](CC(N)=O)NC(=O)CN | inactive
4 | – | – | CCCCCCCCCCCCNC(=O)[C@@H]1CC(=O)N[C@H](CO)C(=O)N[C@H](Cc2ccc(O)cc2)C(=O)N[C@H](CC(N)=O)C(=O)NCC(=O)N[C@@H](CC(N)=O)C(=O)N[C@H](CO)C(=O)N[C@H](CC(N)=O)C(=O)N1 | inactive
5 | 100 (≈ 98.1 µM) | 200 (≈ 196 µM) | CCCCCCCCCCCCNC(=O)[C@H]1CC(=O)N[C@H](CO)C(=O)N[C@H](Cc2ccc(O)cc2)C(=O)N[C@H](CC(N)=O)C(=O)NCC(=O)N[C@H](CC(N)=O)C(=O)N[C@H](CO)C(=O)N[C@H](CC(N)=O)C(=O)N1 | inactive
6 | 1 (≈ 1.08 µM) | – | C[C@@H]1[C@H](O)[C@@H](C)/C=C/C=C/C=C/C=C/C=C/C=C/C=C/[C@H](O[C@@H]2O[C@H](C)[C@@H](O)[C@H](N)[C@@H]2O)C[C@@H]2O[C@](O)(C[C@@H](O)C[C@@H](O)[C@H](O)CC[C@@H](O)C[C@@H](O)CC(=O)O[C@H]1C)C[C@H](O)[C@H]2C(=O)O [AMPHOTERICIN B] | –
7 | 100 (≈ 98.1 µM) | 200 (≈ 196 µM) | CCCCCCCCCCCCNC(=O)[C@H]1CC(=O)N[C@H](CO)C(=O)N[C@H](Cc2ccc(O)cc2)C(=O)N[C@H](CC(N)=O)C(=O)NCC(=O)N[C@H](CC(N)=O)C(=O)N[C@H](CO)C(=O)N[C@@H](CC(N)=O)C(=O)N1 | inactive
8 | – | – | CCCCCCCCCCCCNC(=O)[C@@H]1CC(=O)N[C@H](CO)C(=O)N[C@H](Cc2ccc(O)cc2)C(=O)N[C@H](CC(N)=O)C(=O)NCC(=O)N[C@H](CC(N)=O)C(=O)N[C@@H](CO)C(=O)N[C@H](CC(N)=O)C(=O)N1 | inactive
9 | – | – | CCCCCCCCCCCCNC(=O)[C@@H]1CC(=O)N[C@H](CO)C(=O)N[C@H](Cc2ccc(O)cc2)C(=O)N[C@H](CC(N)=O)C(=O)NCC(=O)N[C@@H](CC(N)=O)C(=O)N[C@H](CO)C(=O)N[C@@H](CC(N)=O)C(=O)N1 | inactive
10 | > 400 | 200 (≈ 196 µM) | CCCCCCCCCCCCNC(=O)[C@@H]1CC(=O)N[C@H](CO)C(=O)N[C@H](Cc2ccc(O)cc2)C(=O)N[C@H](CC(N)=O)C(=O)NCC(=O)N[C@H](CC(N)=O)C(=O)N[C@H](CO)C(=O)N[C@H](CC(N)=O)C(=O)N1 | inactive
11 | 400 (≈ 392 µM) | 200 (≈ 196 µM) | CCCCCCCCCCCCNC(=O)[C@H]1CC(=O)N[C@H](CO)C(=O)N[C@H](Cc2ccc(O)cc2)C(=O)N[C@H](CC(N)=O)C(=O)NCC(=O)N[C@H](CC(N)=O)C(=O)N[C@@H](CO)C(=O)N[C@H](CC(N)=O)C(=O)N1 | inactive
12 | – | – | CCCCCCCCCCCCNC(=O)[C@H]1CC(=O)N[C@H](CO)C(=O)N[C@H](Cc2ccc(O)cc2)C(=O)N[C@H](CC(N)=O)C(=O)NCC(=O)N[C@H](CC(N)=O)C(=O)N[C@@H](CO)C(=O)N[C@@H](CC(N)=O)C(=O)N1 | inactive
13 | – | – | CCCCCCCCCCCCNC(=O)[C@H](CC(=O)N[C@H](CO)C(=O)N[C@H](Cc1ccc(O)cc1)C(=O)N[C@H](CC(N)=O)C(=O)NCC(=O)O)NC(=O)[C@H](CC(N)=O)NC(=O)[C@H](CO)NC(=O)[C@@H](N)CC(N)=O | inactive
14 | – | – | CCCCCCCCCCCCNC(=O)[C@H](CC(=O)N[C@H](CO)C(=O)N[C@H](Cc1ccc(O)cc1)C(=O)O)NC(=O)[C@H](CC(N)=O)NC(=O)[C@H](CO)NC(=O)[C@H](CC(N)=O)NC(=O)CNC(=O)[C@H](N)CC(N)=O | inactive
15 | 25 (≈ 24.5 µM) | 50 (≈ 49.1 µM) | CCCCCCCCCCCCNC(=O)[C@@H]1CC(=O)N[C@H](CO)C(=O)N[C@H](Cc2ccc(O)cc2)C(=O)N[C@H](CC(N)=O)C(=O)NCC(=O)N[C@@H](CC(N)=O)C(=O)N[C@@H](CO)C(=O)N[C@@H](CC(N)=O)C(=O)N1 | inactive
16 | 400 (≈ 392 µM) | 200 (≈ 196 µM) | CCCCCCCCCCCCNC(=O)[C@H]1CC(=O)N[C@H](CO)C(=O)N[C@H](Cc2ccc(O)cc2)C(=O)N[C@H](CC(N)=O)C(=O)NCC(=O)N[C@@H](CC(N)=O)C(=O)N[C@H](CO)C(=O)N[C@H](CC(N)=O)C(=O)N1 | inactive
17 | – | – | CCCCCCCCCCCCNC(=O)[C@@H]1CC(=O)N[C@H](CO)C(=O)N[C@H](Cc2ccc(O)cc2)C(=O)N[C@H](CC(N)=O)C(=O)NCC(=O)N[C@H](CC(N)=O)C(=O)N[C@@H](CO)C(=O)N[C@@H](CC(N)=O)C(=O)N1 | inactive
18 | – | – | CCCCCCCCNC(=O)[C@@H]1CC(=O)N[C@H](CO)C(=O)N[C@H](Cc2ccc(O)cc2)C(=O)N[C@H](CC(N)=O)C(=O)NCC(=O)N[C@@H](CC(N)=O)C(=O)N[C@@H](CO)C(=O)N[C@@H](CC(N)=O)C(=O)N1 | inactive
19 | – | – | CCCCCCCCCCCCNC(=O)[C@H]1CC(=O)N[C@H](CO)C(=O)N[C@H](Cc2ccc(O)cc2)C(=O)N[C@H](CC(N)=O)C(=O)NCC(=O)N[C@@H](CC(N)=O)C(=O)N[C@H](CO)C(=O)N[C@@H](CC(N)=O)C(=O)N1 | inactive
20 | – | – | CCCCCCCCCCCCNC(=O)[C@H](CC(=O)N[C@H](CO)C(=O)N[C@H](Cc1ccc(O)cc1)C(=O)N[C@H](CC(N)=O)C(=O)NCC(=O)N[C@@H](CC(N)=O)C(=O)O)NC(=O)[C@H](CC(N)=O)NC(=O)[C@@H](N)CO | inactive
21 | – | – | CCCCCCCCCCCCNC(=O)[C@H](CC(=O)N[C@H](CO)C(=O)N[C@H](Cc1ccc(O)cc1)C(=O)N[C@H](CC(N)=O)C(=O)NCC(=O)N[C@@H](CC(N)=O)C(=O)N[C@@H](CO)C(=O)O)NC(=O)[C@@H](N)CC(N)=O | inactive
22 | – | – | CCCCCCCCCCCCCCCCNC(=O)[C@@H]1CC(=O)N[C@H](CO)C(=O)N[C@H](Cc2ccc(O)cc2)C(=O)N[C@H](CC(N)=O)C(=O)NCC(=O)N[C@@H](CC(N)=O)C(=O)N[C@@H](CO)C(=O)N[C@@H](CC(N)=O)C(=O)N1 | inactive
23 | – | – | CCCCCCCCCCCCNC(=O)[C@@H]1CC(=O)N[C@H](CO)C(=O)N[C@H](Cc2ccc(O)cc2)C(=O)N[C@H](CC(N)=O)C(=O)NCC(=O)N[C@@H](CC(N)=O)C(=O)N[C@@H](CO)C(=O)N[C@H](CC(N)=O)C(=O)N1 | inactive
24 | 50 (≈ 49.1 µM) | 50 (≈ 49.1 µM) | CCCCCCCCCCCCNC(=O)[C@H]1CC(=O)N[C@H](CO)C(=O)N[C@H](Cc2ccc(O)cc2)C(=O)N[C@H](CC(N)=O)C(=O)NCC(=O)N[C@@H](CC(N)=O)C(=O)N[C@@H](CO)C(=O)N[C@@H](CC(N)=O)C(=O)N1 | inactive
25 | – | – | CCCCCCCCCCCCNC(=O)[C@@H]1CC(=O)N[C@H](CO)C(=O)N[C@H](Cc2ccc(O)cc2)C(=O)N[C@H](CC(N)=O)C(=O)NCC(=O)N[C@H](CC(N)=O)C(=O)N[C@H](CO)C(=O)N[C@@H](CC(N)=O)C(=O)N1 | inactive
26 | – | – | CCCCCCCCCCCCCCCCNC(=O)[C@H]1CC(=O)N[C@H](CO)C(=O)N[C@H](Cc2ccc(O)cc2)C(=O)N[C@H](CC(N)=O)C(=O)NCC(=O)N[C@@H](CC(N)=O)C(=O)N[C@@H](CO)C(=O)N[C@@H](CC(N)=O)C(=O)N1 | inactive
27 | > 400 | 200 (≈ 196 µM) | CCCCCCCCCCCCNC(=O)[C@H]1CC(=O)N[C@H](CO)C(=O)N[C@H](Cc2ccc(O)cc2)C(=O)N[C@H](CC(N)=O)C(=O)NCC(=O)N[C@@H](CC(N)=O)C(=O)N[C@@H](CO)C(=O)N[C@H](CC(N)=O)C(=O)N1 | inactive
